# Published values from different studies.
# Protocols differ between the studies behind these lines.
# Target: Phosphatidylinositol 5-phosphate 4-kinase type-2 gamma (PIP4K2C, Homo sapiens, UniProt Q8TBX8)
# One construct used (Q8TBX8 1-421): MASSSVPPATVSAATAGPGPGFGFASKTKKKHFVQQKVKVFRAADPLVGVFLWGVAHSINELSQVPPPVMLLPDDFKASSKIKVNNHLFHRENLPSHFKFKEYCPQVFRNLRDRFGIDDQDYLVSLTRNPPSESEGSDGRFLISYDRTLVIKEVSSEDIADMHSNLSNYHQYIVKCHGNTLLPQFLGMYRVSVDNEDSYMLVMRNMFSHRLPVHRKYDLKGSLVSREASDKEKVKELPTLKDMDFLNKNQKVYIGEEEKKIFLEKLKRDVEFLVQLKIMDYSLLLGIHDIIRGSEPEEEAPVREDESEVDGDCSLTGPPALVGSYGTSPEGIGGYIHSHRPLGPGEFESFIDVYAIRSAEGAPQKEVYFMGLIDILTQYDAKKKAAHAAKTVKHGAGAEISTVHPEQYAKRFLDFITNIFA
SMILES,test,conditions,remaining binding [%]
CN(C)c1nccc(-c2cnn3ncccc23)n1,binding,1 µM,100
Cc1cc(C)c(-n2ccn3nc(-c4cccnc4)cc23)cc1NC(=O)c1cc(C#N)cc(S(F)(F)(F)(F)F)c1,"cell-free assay, competition with immobilised ligand",0.1 µM,89.9
C[C@@H](c1ccc(-n2cnc3c(N)ncnc32)cc1)N1CCc2nn(C)c(Cc3ccccc3)c2C1=O,"binding, competition with immobilised ligand",0.1 µM,96
O=C(c1ccc(Nc2ncc(Cl)c(-c3cc4ccccc4s3)n2)cc1)N1CCC(N2CCCC2)CC1,"binding, competition with immobilised ligand",1 µM,6.7
O=C(NCC1CCOCC1)c1n[nH]cc1NC(=O)c1c(F)cccc1F,"binding, competition with immobilised ligand",1 µM,91
O=C(N1CCS(=O)(=O)CC1)N1C[C@H](c2ccc(OC(F)(F)F)cc2)C[C@H](c2nc(C3CC3)no2)C1,"cell-free assay, competition with immobilised ligand",1 µM,96
COc1ccnn2ncc(-c3ccnc(N(C)C)n3)c12,binding,1 µM,80
C=CC(=O)N1CCC(C(=O)NCC(=O)N2CCN(c3nc(-c4cnc(N)nc4C(F)F)nc(N4CCOCC4)n3)CC2)CC1,"binding, competition with immobilised ligand",1 µM,95
NS(=O)(=O)c1cc(NC(=O)Cc2ccccc2)ccc1Oc1cccc(Cl)c1,"cell-free assay, competition with immobilised ligand",1 µM,100
c1cncc(-c2cccc(Nc3nccc(NC4CCCCC4)n3)c2)c1,"binding, competition with immobilised ligand",10 µM,21
CN(C)c1ncc(F)c(-c2cnn3ncccc23)n1,binding,1 µM,95
CCS(=O)(=O)c1cc2cc(C[C@](O)(CC(C)(C)c3ccc(F)cc3C(N)=O)C(F)(F)F)[nH]c2cn1,"cell-free assay, competition with immobilised ligand",1 µM,100
COc1cnc(Nc2cccc(S(N)(=O)=O)c2)nc1N1CCN(c2ccccc2)CC1,"binding, competition with immobilised ligand",1 µM,95
O=C(NCCCN1CCOCC1)c1ccc(Nc2ncc(Cl)c(-c3ccc(Cl)s3)n2)cc1,"binding, competition with immobilised ligand",1 µM,15
CN(c1nccc(-c2cnn3ncccc23)n1)C1CC1,binding,1 µM,100
CNC(=O)[C@@H]1CC[C@@H](n2c(-c3ccc4cnccc4c3)nc3ccc(C(=O)NCc4cccc(C(N)=O)c4)cc32)C1,"binding, competition with immobilised ligand",1 µM,91
CC1CCCN1c1nccc(-c2cnn3ncccc23)n1 (stereo not shown),binding,1 µM,100
O=C(c1ccc(Nc2nccc(-c3cc4ccccc4s3)n2)cc1)N1CCC(N2CCCC2)CC1,"binding, competition with immobilised ligand",1 µM,1.4
CC(=O)N1CCC(c2ccc(C(=O)NC3=NCCN3)cc2C(F)(F)F)CC1,"cell-free assay, competition with immobilised ligand",1 µM,94
N[C@@H]1CCN(c2nccc(-c3cnn4ncccc34)n2)C1,binding,1 µM,64
Cc1cc(-n2nc(Cc3cc(F)cc(C(F)(F)F)c3)nc2C)ccc1C(N)=O,"cell-free assay, competition with immobilised ligand",1 µM,100
C[C@@H]1CCN(c2nccc(-c3cnn4ncccc34)n2)C1,binding,1 µM,40
